{"source": "ChEMBL document CHEMBL3297654", "about": "“Synthesis, antimicrobial and cytotoxic activities, and structure-activity relationships of gypsogenin derivatives against human cancer cells” (Eur J Med Chem, 2014)", "key": {"[1]": {"tested_on": "Bacillus thuringiensis", "experiment": "Antimicrobial activity against Bacillus thuringiensis assessed as zone of inhibition at 10 mg for 24 hrs at 30 degC by disk diffusion test", "format": "functional, organism-based", "outline": "(§1)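 Well diffusion on Mueller Hinton agar per NCCLS disc susceptibility tests. DMSO stocks were 1000 µg/mL. Bacterial broth cultures (18–24 h) were adjusted to 0.5 McFarland, about 1×10^8 cells/mL. A 6 mm well received 30 µL compound. Incubation was 24 h at 30 °C, and zone diameters were read in mm. B. thuringiensis was a fecal clinical isolate grown in nutrient broth.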"}, "[2]": {"tested_on": "Proteus vulgaris", "experiment": "Antimicrobial activity against Proteus vulgaris ATCC 33420 assessed as zone of inhibition at 10 mg by disk diffusion test", "format": "functional, organism-based"}, "[3]": {"tested_on": "Bacillus subtilis", "experiment": "Antimicrobial activity against Bacillus subtilis ATCC 6633 assessed as zone of inhibition at 10 mg by disk diffusion test", "format": "functional, organism-based"}, "[4]": {"tested_on": "Klebsiella pneumoniae", "experiment": "Antimicrobial activity against Klebsiella pneumoniae ATCC 13882 assessed as zone of inhibition at 10 mg for 24 hrs at 37 degC by disk diffusion test", "format": "functional, organism-based", "outline": "(§2)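 Agar well diffusion following NCCLS disc susceptibility guidance. Compounds were held as 1000 µg/mL stocks in DMSO. Broth cultures (18–24 h) were adjusted to 0.5 McFarland (1×10^8 cells/mL) and spread on Mueller Hinton agar. A 6 mm well was cut and filled with 30 µL compound. Plates were incubated 24 h at 37 °C, and the inhibition zone diameter was measured in mm.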"}, "[5]": {"tested_on": "Pseudomonas aeruginosa", "experiment": "Antimicrobial activity against Pseudomonas aeruginosa ATCC 35032 assessed as zone of inhibition at 10 mg for 24 hrs at 37 degC by disk diffusion test", "format": "functional, organism-based", "outline": "as §2"}, "[6]": {"tested_on": "Escherichia coli", "experiment": "Antimicrobial activity against Escherichia coli ATCC 25922 assessed as zone of inhibition at 10 mg for 24 hrs at 37 degC by disk diffusion test", "format": "functional, organism-based"}, "[7]": {"tested_on": "Bacillus cereus", "experiment": "Antimicrobial activity against Bacillus cereus ATCC 11778 assessed as zone of inhibition at 10 mg for 24 hrs at 30 degC by disk diffusion test", "format": "functional, organism-based", "outline": "as §1"}, "[8]": {"tested_on": "Enterococcus faecalis", "experiment": "Antimicrobial activity against Enterococcus faecalis ATCC 29212 assessed as zone of inhibition at 10 mg for 24 hrs at 37 degC by disk diffusion test", "format": "functional", "details": "ATCC 29212, 24 h, read-out: DIZ", "outline": "as §2"}}, "note": "Active and inactive are the calls of the source. The rule behind the calls is not given here."}
{"smiles": "CC1(C)S[C@@H]2[C@H](NC(=O)[C@H](N)c3ccccc3)C(=O)N2[C@H]1C(=O)O", "note": "[AMPICILLIN]", "values": [{"measurement": "diameter of the inhibition zone (DIZ)", "setting": "[1]", "value": "inactive"}, {"measurement": "diameter of the inhibition zone (DIZ)", "setting": "[2]", "value": "inactive"}, {"measurement": "diameter of the inhibition zone (DIZ)", "setting": "[3]", "value": "inactive"}, {"measurement": "diameter of the inhibition zone (DIZ)", "setting": "[4]", "value": "inactive"}, {"measurement": "diameter of the inhibition zone (DIZ)", "setting": "[5]", "value": "inactive"}, {"measurement": "diameter of the inhibition zone (DIZ)", "setting": "[6]", "value": "inactive"}, {"measurement": "diameter of the inhibition zone (DIZ)", "setting": "[7]", "value": "inactive"}, {"measurement": "zone of inhibition at 10000 µg/disc", "setting": "[8]", "value": 14, "unit": "mm"}]}
